Results published in ChEMBL document CHEMBL4118262, “Synthesis and biological evaluation of novel N-substituted nipecotic acid derivatives with an alkyne spacer as GABA uptake inhibitors” (Bioorg Med Chem, 2018).

Columns and labels:
[1] = biological target: Sodium- and chloride-dependent GABA transporter 1 (Mus musculus) (UniProt P31648); assay: Inhibition of [2H10]NO 711 binding to mouse GAT1 expressed in HEK293 cell membranes assessed as remaining NO711 binding at 100 uM after 40 mins by LC-ESI-MS-MS analysis relative to control
[2] = biological target: T1, Sodium- and chloride-dependent GABA transporter 1 (Mus musculus, UniProt P31648); assay: Inhibition of mouse GAT1 expressed in HEK293 cells assessed as decrease in [3H]GABA uptake preincubated for 25 mins followed by [3H]GABA addition measured after 4 mins by liquid scintillation counting analysis; format: cell-based
Outline: (§1)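 [³H]GABA uptake assay in HEK cells expressing the mGAT subtype named in the line, run in triplicate. Potencies are given as pIC₅₀ ± SEM. No SEM is given where only one triplicate measurement was made. Where 100 µM test compound left uptake at or above 50% (pIC₅₀ ≤ 4.00), the percent remaining [³H]GABA uptake at 100 µM is reported instead.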

GABA transporter 4 = biological target: T2, GABA transporter 4 (Mus musculus, UniProt P31650); assay: Inhibition of mouse GAT4 expressed in HEK293 cells assessed as decrease in [3H]GABA uptake preincubated for 25 mins followed by [3H]GABA addition measured after 4 mins by liquid scintillation counting analysis; format: cell-based; outline: as §1
T2 sequence (P31650 whole entry): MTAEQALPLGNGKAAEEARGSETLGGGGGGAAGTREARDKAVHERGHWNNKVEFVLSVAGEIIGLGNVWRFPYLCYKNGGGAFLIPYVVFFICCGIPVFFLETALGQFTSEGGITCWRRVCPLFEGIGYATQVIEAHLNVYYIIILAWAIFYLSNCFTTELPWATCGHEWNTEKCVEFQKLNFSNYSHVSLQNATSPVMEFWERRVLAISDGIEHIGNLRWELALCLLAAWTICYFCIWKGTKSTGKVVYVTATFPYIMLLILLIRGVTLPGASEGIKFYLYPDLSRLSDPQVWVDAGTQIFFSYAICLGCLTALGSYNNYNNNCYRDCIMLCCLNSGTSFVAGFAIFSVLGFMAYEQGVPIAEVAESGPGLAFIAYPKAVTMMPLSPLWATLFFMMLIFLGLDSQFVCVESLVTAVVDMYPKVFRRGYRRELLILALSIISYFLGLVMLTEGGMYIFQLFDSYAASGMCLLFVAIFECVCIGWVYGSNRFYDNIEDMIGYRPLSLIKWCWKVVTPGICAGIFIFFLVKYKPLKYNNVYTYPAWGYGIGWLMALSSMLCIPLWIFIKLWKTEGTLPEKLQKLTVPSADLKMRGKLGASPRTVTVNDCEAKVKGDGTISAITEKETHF

[3] = biological target: T1, Sodium- and chloride-dependent GABA transporter 1; assay: Inhibition of [2H10]NO 711 binding to mouse GAT1 expressed in HEK293 cell membranes after 40 mins by LC-ESI-MS-MS analysis
Outline: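 MS Binding Assay on mGAT1 expressed in HEK cells, with NO711 as marker. Run in triplicate. Results are reported as pKi ± SEM. Where only one triplicate measurement was made, no SEM is given.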

[4] = biological target: T3, GABA transporter 4 (Mus musculus) (UniProt P31650); assay: Inhibition of mouse GAT4 expressed in HEK293 cells assessed as decrease in [3H]GABA uptake at 100 uM preincubated for 25 mins followed by [3H]GABA addition measured after 4 mins by liquid scintillation counting analysis relative to control; format: cell-based; parameters: scale not given: the % may be the effect or the level left; outline: as §1
T3 sequence (whole entry): T2 sequence (P31650 whole entry)

[5] = tested on: GABA transporter mGAT3 (Slc6a13) (Mus musculus); assay: Inhibition of mouse GAT3 expressed in HEK293 cells assessed as decrease in [3H]GABA uptake at 100 uM preincubated for 25 mins followed by [3H]GABA addition measured after 4 mins by liquid scintillation counting analysis relative to control; parameters: scale not given: the % may be the effect or the level left
[6] = tested on: betaine/GABA transporter BGT1 (mGAT2, Slc6a12) (Mus musculus); assay: Inhibition of mouse GAT2 expressed in HEK293 cells assessed as decrease in [3H]GABA uptake at 100 uM preincubated for 25 mins followed by [3H]GABA addition measured after 10 mins by liquid scintillation counting analysis relative to control; parameters: scale not given: the % may be the effect or the level left
[7] = biological target: Sodium- and chloride-dependent GABA transporter 1 (Mus musculus) (UniProt P31648); assay: Inhibition of mouse GAT1 expressed in HEK293 cells assessed as decrease in [3H]GABA uptake at 100 uM preincubated for 25 mins followed by [3H]GABA addition measured after 4 mins by liquid scintillation counting analysis relative to control; format: cell-based; parameters: scale not given: the % may be the effect or the level left; outline: as §1

Row | SMILES | Activity [1] | IC50 [2] | IC50 (GABA transporter 4) | Ki [3] | Activity [4] | Activity [5] | Activity [6] | Activity [7]
1 | COc1ccc(C(OCCN2CCC[C@H](C(=O)O)C2)(c2ccc(OC)cc2)c2ccc(OC)cc2C)cc1 | 59% | 64.6 µM | 1.66 µM |  |  |  |  | 
2 | COc1ccc(C(/C=C/CN2CCCC(C(=O)O)C2)(c2ccc(OC)cc2)c2ccc(OC)cc2)cc1 (configuration not stated) |  |  |  | 14.8 µM |  |  |  | 
3 | COc1ccc(C(CC#CCN2CCCC(C(=O)O)C2)(c2ccc(OC)cc2)c2ccc(OC)cc2)cc1 (racemic) |  | 52.5 µM | 17.4 µM | 37.2 µM |  |  |  | 
4 | O=C(O)C1CCCN(CC#CCC(c2ccccc2)(c2ccccc2)c2ccccc2)C1 (racemic) |  | 35.5 µM | 70.8 µM | 14.5 µM |  | 50% | 66% | 
5 | COc1ccc(C(C#CCN2CCCC(C(=O)O)C2)(c2ccc(OC)cc2)c2ccc3c(c2)OCO3)cc1 (racemic) |  | 22.9 µM | 51.3 µM | 4.9 µM |  |  |  | 
6 | COc1ccc(C(C#CCN2CCCC(C(=O)O)C2)c2ccc(OC)cc2)cc1 (racemic) |  | 3.72 µM | 23.4 µM | 1.1 µM |  |  | 80% | 
7 | COc1ccc(C(C#CCCN2CCCC(C(=O)O)C2)(c2ccc(OC)cc2)c2ccc(OC)cc2)cc1 (racemic) |  | 15.8 µM | 25.7 µM | 2.75 µM |  |  |  | 
8 | COc1ccc(C(C#CCN2CCCC(C(=O)O)C2)(Cc2ccccc2)c2ccc(OC)cc2)cc1 (racemic) |  | 8.32 µM | 41.7 µM | 2.14 µM |  |  | 67% | 
9 | COc1ccc(C(C#CCN2CCCC(C(=O)O)C2)(c2ccc(OC)cc2)c2ccc(OC)cc2)cc1 (racemic) |  | 14.5 µM | 29.5 µM | 4.37 µM |  |  |  | 
10 | COc1ccc(C(C#CCN2CCCC(C(=O)O)C2)(c2ccc(OC)cc2)c2nccn2C)cc1 (racemic) | 83% |  |  |  | 91% | 103% | 106% | 80%

Other lines, results leading:

Row | Activity [1] | IC50 [2] | IC50 (GABA transporter 4) | Ki [3] | Activity [4] | Activity [5] | Activity [6] | Activity [7] | SMILES
11 |  | 67.6 µM | 8.51 µM | 38 µM |  |  |  |  | COc1ccc(C(OCCN2CCCC(C(=O)O)C2)(c2ccc(OC)cc2C)c2ccc(OC)cc2C)cc1 (configuration not stated)
12 |  | 11 µM | 12 µM | 1.91 µM |  |  |  |  | COc1ccc(C(C#CCN2CCCC(C(=O)O)C2)(c2ccc(OC)cc2)c2ccc3sccc3c2)cc1 (racemic)
13 |  | 0.427 µM |  | 0.0912 µM | 64% | 61% | 66% |  | O=C(O)C1CCCN(CCC#CC(c2ccccc2)(c2ccccc2)c2ccccc2)C1 (racemic)
14 |  |  |  | 77.6 µM | 79% | 82% | 84% | 68% | COc1ccc(C(C#CCN2CCCC(C(=O)O)C2)(c2ccc(OC)cc2)c2nccs2)cc1 (racemic)
15 | 57% |  | 49 µM |  |  |  | 77% | 69% | C=C=C(CN1CCCC(C(=O)O)C1)C(c1ccc(OC)cc1)(c1ccc(OC)cc1)c1ccc(OC)cc1 (racemic)
16 |  | 25.1 µM | 34.7 µM | 5.25 µM |  |  | 70% |  | COc1ccc(C(C#CCN2CCCC(C(=O)O)C2)(c2ccc(OC)cc2)c2ccsc2)cc1 (racemic)
17 |  | 13.2 µM | 36.3 µM | 1.91 µM |  |  | 53% |  | COc1ccc(CC(C#CCN2CCCC(C(=O)O)C2)(c2ccc(OC)cc2)c2ccc(OC)cc2)cc1 (racemic)
18 | 70% |  |  |  | 54% | 80% | 87% | 62% | C=C=C(CN1CCCC(C(=O)O)C1)C(c1ccccc1)(c1ccccc1)c1ccccc1 (racemic)
19 | 59% |  |  |  | 69% | 74% | 72% | 66% | COc1ccc(C(O)(C#CCN2CCCC(C(=O)O)C2)c2ccc(OC)cc2)cc1 (racemic)
